Like-named read-outs stand apart in the source and are kept apart here.

Common to all, as to assay type: in vivo, mouse
Series [1] relates to U87 MG tumor. In words: Autoradiography of resected tissues. The method, boiled down:
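U87 MG tumour-bearing mice got the 18F-labelled fluorescent PARP1 tracer alone, or the tracer 30 min after Olaparib as a blocking agent. Tumour, brain and muscle were resected, and tumour slices were imaged by autoradiography beside H&E staining. Tissue/muscle ratios were calculated for tumours and brains in the non-blocked and blocked groups.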

Series [2] relates to U87 MG tumor. The following applies: for Tumor to brain ratio: ex vivo.
In series [3] the test system is U87 MG glioblastoma xenografts. In words: Small animal PET imaging of U87 MG glioblastoma xenografts. In outline:
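Mice carrying U87 MG xenografts in the right shoulder were given 100–200 μl tracer (80–160 mCi/μmol), e.g. 200 μCi in 100 μl 15 % PEG300/85 % 0.9 % saline. PET/CT gave coronal and axial reconstructions, and tumour uptake and SUV were derived. Blocked mice were pre-injected with a 50-fold excess of Olaparib (3.7 μmol in 100 μl of the same vehicle).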

The nature of series [4]: Ex vivo blood half-life. The note with it: tail vein injection, 27 μCi, 100 μl. In outline: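 For blood clearance, the tracer was given by tail vein. Blood was collected at 5, 15, 30, 60 and 120 min, weighed and γ-counted, and expressed as %IA/g (n = 4). A weighted t1/2 was derived.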
Series [5] concerns U87 MG glioblastoma xenografts. Put plainly: Biodistribution study in tumor xenograft mice. In outline: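 Tumour xenograft mice were injected with the tracer, with or without Olaparib pre-injection. Mice were euthanized at 90 min p.i. and organ radioactivity was counted, expressed as %ID/g (n = 4, mean ± SD). Tumour-to-non-target tissue ratios, including tumour/brain and tumour/muscle, were calculated.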

Where [6] appears, read: blocked, pre-injection of Olaparib.

Turning to `CC1=CC(C)=[N+]2C1=Cc1ccc(CCC(=O)N3CCN(C(=O)c4cc(Cc5n[nH]c(=O)c6ccccc56)ccc4F)CC3)n1[B-]2(F)[18F]` (stereo not drawn) [[^18F]PARPi-FL], the “Lowering of tumor to muscle ratio by blocking” value in series [1] (Olaparib blocking) is “approximately 66%”. Further, the “Overall reduction of tumor uptake in blocked mice (autoradiography)” value in series [1] (Olaparib injected 30 min before tracer) came out at 80±12%. Besides, in series [1] (Olaparib-blocked mice), the “Brain to muscle ratio (autoradiography)” value was 1.02±0.22 and the “Tumor to muscle ratio (autoradiography)” value worked out at 2.6±1.6. In series [1] (non-blocked mice), the “Brain to muscle ratio (autoradiography)” value was 0.87± 0.48 and the “Tumor to muscle ratio (autoradiography)” value was determined as 7.5±0.9. Moreover, in series [2] (autoradiography), the “Reduction of tumor uptake in Olaparib-blocked organs” value is 66±9% and the “Tumor to brain ratio” value is listed as “ninefold”. In series [2] (surface fluorescence imaging), the “Reduction of tumor uptake in Olaparib-blocked organs” value stood at 74±12% and the “Tumor to brain ratio” value is reported as “sevenfold”. Besides, the “Organ uptake / excretion seen by PET” value in series [3] (PET imaging) is “high uptake in the liver and in the intestinal tract”. Besides, in series [3] (non-blocked), the “Standardized uptake value (SUV) in U87 MG tumors” value worked out at 1.10±0.53 and the “Uptake in U87 MG tumors” value is reported as 0.78±0.1. Moreover, the “Standardized uptake value (SUV) in U87 MG tumors” value in series [3] (pre-injection of an excess of Olaparib (50-fold)) is 0.10±0.06. Also, the “Blood half-life, weighted t1/2” value in series [4] stood at 15.6 min. In addition, the “Tumor to muscle ratio” value in series [5] (90 min post injection) turned out to be 4±0.6. In series [5] (U87 MG xenograft-bearing mice, bone uptake), the “Metabolic stability in vivo (defluorination)” value is reported as “quick metabolic defluorination”. Besides, the “Tumor to brain tissue ratio” value in series [5] (biodistribution) stood at 12±2.1. Moreover, the “Reduction of uptake in blocked U87 MG tumors” value in series [5] (blocked U87 MG tumors) is listed as 84%. Besides, in series [5] (setting [6]), the Kidneys uptake was 0.4±0.1 %ID/g and the Liver uptake is 2.02± 0.2 %ID/g. In series [5] (non-blocked), this compound gave a Kidneys uptake of 0.7±0.1 %ID/g and a Liver uptake of 3.8±0.4 %ID/g. The compound also came in with a Tumor uptake in series [5] (positive control group (non-blocked), 90 min p.i.) of 0.78±0.1 %ID/g.

The values are drawn from PMC4609241 (Molecular imaging and biology : MIB : the official …, 2015).
